Data from ChEMBL document CHEMBL2429814 (J Med Chem, 2013).
Active and inactive are the calls of the source. The rule behind the calls is not given here.

How the values were obtained:
[1] = biological target: Metabotropic glutamate receptor 5 (Rattus norvegicus) (UniProt P31424); test: Antagonist activity at rat mGluR5 stably expressed in HEK293 cells assessed as inhibition of glutamate-induced intracellular calcium level by Fluo-4AM dye-based fluorescence assay relative to control; assay type: functional, cell-based; conditions: concentration not given here
[2] = biological target: T1, Metabotropic glutamate receptor 5 (Rattus norvegicus, UniProt P31424); test: Antagonist activity at rat mGluR5 stably expressed in HEK293 cells assessed as inhibition of glutamate-induced intracellular calcium level by Fluo-4AM dye-based fluorescence assay; assay type: functional, cell-based
[3] = biological target: Metabotropic glutamate receptor 3 (Rattus norvegicus) (UniProt P31422); test: Potentiation of rat mGluR3 receptor stably expressed in HEK293-GIRK cells assessed as fold shift in glutamate concentration response curve at 10 uM by C2+ mobilization assay relative to control; assay type: cell-based; conditions: in the assay text read “thallium flux assay” for “C2+ mobilization assay”
Summary of the method: (§1)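 HEK293-GIRK cells expressing the rat mGlu subtype were plated at 15,000 cells/well. Compound at 10 µM, or vehicle, was added, then 140 s later a concentration-response curve of glutamate (L-AP4 for mGlu7) in thallium buffer containing 12 mM thallium sulfate. Thallium flux through GIRK channels was read by fluorescence, and the fold shift of the agonist curve was derived.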

[4] = biological target: T1, Metabotropic glutamate receptor 5; test: Agonist activity at mGlu5R in CA3 pyramidal neurons Sprague-Dawley rat hippocampus assessed as effect on amplitude relative to control; assay type: tissue-based
[5] = biological target: T1, Metabotropic glutamate receptor 5; test: Agonist activity at mGlu5R in SC-CA1 synapse of Sprague-Dawley rat hippocampus assessed as induction of long-term depression at 10 uM measured 55 mins post compound washout; assay type: tissue-based
Summary of the method: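 Male Sprague-Dawley rats aged 30–40 days; hippocampal slices at 30–32°C. Bipolar stimulation of Schaffer collaterals near the CA3-CA1 border, recording in CA1 stratum radiatum, baseline intensity 50–60% of maximum. Compound in DMSO, bath-perfused. fEPSP slopes averaged over three sequential responses and normalized to the pre-drug baseline.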

Cytochrome P450 1A2 = biological target: T2, Cytochrome P450 1A2 (Homo sapiens, UniProt P05177); test: Inhibition of human CYP1A2; assay type: ADME
T2 sequence (P05177 whole entry): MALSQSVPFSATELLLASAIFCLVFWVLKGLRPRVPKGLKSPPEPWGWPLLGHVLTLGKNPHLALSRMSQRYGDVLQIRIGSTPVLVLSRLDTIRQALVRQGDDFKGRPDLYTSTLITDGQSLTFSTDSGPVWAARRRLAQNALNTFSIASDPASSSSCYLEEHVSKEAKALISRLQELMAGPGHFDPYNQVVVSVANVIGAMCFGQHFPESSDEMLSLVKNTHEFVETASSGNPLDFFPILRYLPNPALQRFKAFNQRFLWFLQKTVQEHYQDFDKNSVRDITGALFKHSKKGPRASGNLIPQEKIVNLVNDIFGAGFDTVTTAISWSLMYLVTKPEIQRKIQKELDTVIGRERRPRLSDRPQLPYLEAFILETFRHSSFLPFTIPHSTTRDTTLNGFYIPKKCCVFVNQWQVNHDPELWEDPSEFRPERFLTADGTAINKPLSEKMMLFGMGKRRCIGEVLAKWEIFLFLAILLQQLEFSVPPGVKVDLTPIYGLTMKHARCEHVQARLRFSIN
Summary of the method: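 Inhibition of the human CYP1A2 isoform measured in human liver microsomes; reported as IC50.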

[6] = biological target: Metabotropic glutamate receptor 8 (Rattus norvegicus) (UniProt P70579); test: Potentiation of rat mGluR8 receptor stably expressed in HEK293-GIRK cells assessed as fold shift in glutamate concentration response curve at 10 uM by C2+ mobilization assay relative to control; assay type: cell-based; conditions: in the assay text read “thallium flux assay” for “C2+ mobilization assay”; summary of the method: as §1
[7] = biological target: Metabotropic glutamate receptor 4 (Rattus norvegicus) (UniProt P31423); test: Potentiation of rat mGluR4 receptor stably expressed in HEK293-GIRK cells assessed as fold shift in glutamate concentration response curve at 10 uM by C2+ mobilization assay relative to control; assay type: cell-based; conditions: in the assay text read “thallium flux assay” for “C2+ mobilization assay”; summary of the method: as §1
Brain = test: Fraction unbound in rat brain; assay type: ADME, tissue-based
Summary of the method: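 Binding to rat brain homogenate used to derive fraction unbound in brain.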

Cytochrome P450 2C9 = Cytochrome P450 2C9 (Homo sapiens, UniProt P11712); test: Inhibition of human CYP2C9; assay type: ADME
Summary of the method: (§2)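 Inhibition of individual human CYP isoforms (2C9, 2D6, 3A4) measured in human liver microsomes; IC50 values reported.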

[8] = Agonist activity at rat mGluR5 S808A mutant stably expressed in HEK293 cells assessed as increase in intracellular calcium level at 1 to 100 uM by Fluo-4AM dye-based fluorescence assay; assay type: cell-based; conditions: hek293, 100 µM
Plasma [9] = test: (§3) Fraction unbound in rat plasma by equilibrium dialysis method; assay type: ADME, cell-free
Summary of the method: (§4)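 Plasma protein binding measured by equilibrium dialysis in human or rat plasma; reported as percent unbound.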

[10] = biological target: Metabotropic glutamate receptor 2 (Rattus norvegicus) (UniProt P31421); test: Potentiation of rat mGluR2 receptor stably expressed in HEK293-GIRK cells assessed as fold shift in glutamate concentration response curve at 10 uM by C2+ mobilization assay relative to control; assay type: cell-based; conditions: in the assay text read “thallium flux assay” for “C2+ mobilization assay”; summary of the method: as §1
[11] = biological target: Metabotropic glutamate receptor 1 (Rattus norvegicus) (UniProt P23385); test: Potentiation of rat mGluR1 receptor stably expressed in HEK293 cells assessed as fold shift in glutamate concentration response curve at 10 uM by […] mobilization assay relative to control; assay type: cell-based
Summary of the method: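 HEK293 cells stably expressing rat mGlu1 were plated at 20,000 cells/well and loaded with Fluo-4AM. Compound at 10 µM final, or vehicle, was added, then a glutamate concentration-response curve 140 s later. Calcium flux was measured as fluorescence increase, and the fold shift of the glutamate curve was derived.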

[12] = Agonist activity at rat mGluR5 T780A mutant stably expressed in HEK293 cells assessed as increase in intracellular calcium level at 1 to 100 uM by Fluo-4AM dye-based fluorescence assay; assay type: cell-based; conditions: hek293, 100 µM
[13] = biological target: T1, Metabotropic glutamate receptor 5; test: Agonist activity at mGlu5R in CA3 pyramidal neurons Sprague-Dawley rat hippocampus assessed as effect on intervent interval relative to control; assay type: tissue-based
Summary of the method: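 Male Sprague-Dawley rats aged 24–30 days; hippocampal slices equilibrated 5–10 min at 30–32°C in a submersion chamber. Recording electrode in the CA3 pyramidal cell body layer. Compound diluted in DMSO and bath-perfused. Spontaneous epileptiform events recorded as field potentials, with inter-event interval normalized to baseline.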

[14] = biological target: Metabotropic glutamate receptor 6 (Rattus norvegicus) (UniProt P35349); test: Potentiation of rat mGluR6 receptor stably expressed in HEK293-GIRK cells assessed as fold shift in glutamate concentration response curve at 10 uM by C2+ mobilization assay relative to control; assay type: cell-based; conditions: in the assay text read “thallium flux assay” for “C2+ mobilization assay”; summary of the method: as §1
Cytochrome P450 2D6 = Cytochrome P450 2D6 (Homo sapiens, UniProt P10635); test: Inhibition of human CYP2D6; assay type: ADME; summary of the method: as §2
[15] = biological target: Metabotropic glutamate receptor 5 (Rattus norvegicus) (UniProt P31424); test: Positive allosteric modulation of rat mGluR5 stably expressed in HEK293 cells assessed as increase in intracellular calcium level by Fluo-4AM dye-based fluorescence assay relative to glutamate; assay type: functional, cell-based
Plasma [16] = test: (§5) Fraction unbound in human plasma by equilibrium dialysis method; assay type: ADME, cell-free; summary of the method: as §4
[17] = biological target: Metabotropic glutamate receptor 7 (Rattus norvegicus) (UniProt P35400); test: Potentiation of rat mGluR7 receptor stably expressed in HEK293-GIRK cells assessed as fold shift in […] concentration response curve at 10 uM by […] relative to control; assay type: cell-based; summary of the method: as §1
[18] = biological target: Metabotropic glutamate receptor 5 (Homo sapiens, UniProt P41594); test: Positive allosteric modulation of human mGluR5
[19] = biological target: Metabotropic glutamate receptor 5 (Rattus norvegicus) (UniProt P31424); test: Positive allosteric modulation of mGluR5 in rat cortical neurons at 3 uM relative to DHPG
[20] = biological target: T1, Metabotropic glutamate receptor 5; test: Positive allosteric modulation of rat mGluR5
[21] = Plasma protein binding in rat; assay type: ADME, cell-free; conditions: read-out: PPB
Summary of the method: (§6)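 Fraction unbound measured by equilibrium dialysis in human or rat plasma.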

[22] = as §3; assay type: ADME, cell-free; summary of the method: as §4
[23] = Plasma protein binding in human; assay type: ADME, cell-free; conditions: read-out: PPB; summary of the method: as §6
[24] = as §5; assay type: ADME, cell-free; summary of the method: as §4
[25] = biological target: Metabotropic glutamate receptor 5 (Rattus norvegicus) (UniProt P31424); test: Potentiation of rat mGluR5 receptor stably expressed in HEK293 cells assessed as fold shift in glutamate concentration response curve at 10 uM relative to control; assay type: cell-based
Summary of the method: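 HEK293 cells stably expressing rat mGlu5 were loaded with Fluo-4AM. Compound at 10 µM, or vehicle, was added, and a glutamate concentration-response curve followed 140 s later. The fold leftward shift of the glutamate curve was read from calcium fluorescence. Values are means of three independent experiments in triplicate.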

[26] = biological target: T1, Metabotropic glutamate receptor 5; test: Positive allosteric modulation of rat mGluR5 stably expressed in HEK293 cells assessed as increase in intracellular calcium level by Fluo-4AM dye-based fluorescence assay; assay type: functional, cell-based; conditions: read-out: EC50
Summary of the method: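 HEK293 cells stably expressing rat mGlu5 (low receptor density line), 15,000 cells/well, grown overnight at 37°C/5% CO2. Loaded with Fluo-4AM for 50 min at 37°C in HBSS with 20 mM HEPES, 2.5 mM probenecid, pH 7.4. Triple add: compound, then EC20 glutamate 140 s later, then EC80 glutamate 60 s later. Calcium fluorescence read over time. Values are means of ≥3 independent experiments run in duplicate or triplicate.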

[27] = biological target: Metabotropic glutamate receptor 5 (Rattus norvegicus) (UniProt P31424); test: Positive allosteric modulation of mGluR5 in rat cortical neurons at 1 uM relative to DHPG

T1 sequence (P31424 whole entry): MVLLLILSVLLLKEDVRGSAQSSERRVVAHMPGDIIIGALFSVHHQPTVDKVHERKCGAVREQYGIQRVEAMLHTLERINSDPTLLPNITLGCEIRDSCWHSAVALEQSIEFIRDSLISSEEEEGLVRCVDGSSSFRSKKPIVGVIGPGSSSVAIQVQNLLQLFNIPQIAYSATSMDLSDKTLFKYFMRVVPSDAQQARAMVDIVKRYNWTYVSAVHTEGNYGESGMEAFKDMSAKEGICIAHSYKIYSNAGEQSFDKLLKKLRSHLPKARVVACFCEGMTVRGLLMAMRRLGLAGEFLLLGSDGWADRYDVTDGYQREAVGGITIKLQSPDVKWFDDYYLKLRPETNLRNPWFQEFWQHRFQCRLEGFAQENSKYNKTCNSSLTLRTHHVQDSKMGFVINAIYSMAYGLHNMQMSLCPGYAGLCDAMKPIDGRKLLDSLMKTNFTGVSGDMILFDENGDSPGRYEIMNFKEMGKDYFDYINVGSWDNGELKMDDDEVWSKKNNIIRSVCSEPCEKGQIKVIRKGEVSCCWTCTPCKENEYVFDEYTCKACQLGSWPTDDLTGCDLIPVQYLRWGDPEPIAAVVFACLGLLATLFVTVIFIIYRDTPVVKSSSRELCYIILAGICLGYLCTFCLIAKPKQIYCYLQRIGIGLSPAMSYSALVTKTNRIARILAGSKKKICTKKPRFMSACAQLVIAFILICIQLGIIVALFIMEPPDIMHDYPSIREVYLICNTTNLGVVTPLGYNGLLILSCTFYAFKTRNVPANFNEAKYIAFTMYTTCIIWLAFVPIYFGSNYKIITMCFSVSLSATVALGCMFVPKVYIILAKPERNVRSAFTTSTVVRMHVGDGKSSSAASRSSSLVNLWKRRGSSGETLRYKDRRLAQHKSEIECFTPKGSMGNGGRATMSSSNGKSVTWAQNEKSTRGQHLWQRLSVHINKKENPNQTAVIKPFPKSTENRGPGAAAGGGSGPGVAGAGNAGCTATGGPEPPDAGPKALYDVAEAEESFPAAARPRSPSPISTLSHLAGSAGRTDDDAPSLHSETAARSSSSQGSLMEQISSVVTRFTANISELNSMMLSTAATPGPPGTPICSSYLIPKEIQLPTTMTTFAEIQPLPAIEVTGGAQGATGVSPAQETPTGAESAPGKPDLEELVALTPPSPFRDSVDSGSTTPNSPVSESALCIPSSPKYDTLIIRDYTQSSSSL
Chain of Metabotropic glutamate receptor 5 (Rattus norvegicus) (P31424 21-1203 limits assumed): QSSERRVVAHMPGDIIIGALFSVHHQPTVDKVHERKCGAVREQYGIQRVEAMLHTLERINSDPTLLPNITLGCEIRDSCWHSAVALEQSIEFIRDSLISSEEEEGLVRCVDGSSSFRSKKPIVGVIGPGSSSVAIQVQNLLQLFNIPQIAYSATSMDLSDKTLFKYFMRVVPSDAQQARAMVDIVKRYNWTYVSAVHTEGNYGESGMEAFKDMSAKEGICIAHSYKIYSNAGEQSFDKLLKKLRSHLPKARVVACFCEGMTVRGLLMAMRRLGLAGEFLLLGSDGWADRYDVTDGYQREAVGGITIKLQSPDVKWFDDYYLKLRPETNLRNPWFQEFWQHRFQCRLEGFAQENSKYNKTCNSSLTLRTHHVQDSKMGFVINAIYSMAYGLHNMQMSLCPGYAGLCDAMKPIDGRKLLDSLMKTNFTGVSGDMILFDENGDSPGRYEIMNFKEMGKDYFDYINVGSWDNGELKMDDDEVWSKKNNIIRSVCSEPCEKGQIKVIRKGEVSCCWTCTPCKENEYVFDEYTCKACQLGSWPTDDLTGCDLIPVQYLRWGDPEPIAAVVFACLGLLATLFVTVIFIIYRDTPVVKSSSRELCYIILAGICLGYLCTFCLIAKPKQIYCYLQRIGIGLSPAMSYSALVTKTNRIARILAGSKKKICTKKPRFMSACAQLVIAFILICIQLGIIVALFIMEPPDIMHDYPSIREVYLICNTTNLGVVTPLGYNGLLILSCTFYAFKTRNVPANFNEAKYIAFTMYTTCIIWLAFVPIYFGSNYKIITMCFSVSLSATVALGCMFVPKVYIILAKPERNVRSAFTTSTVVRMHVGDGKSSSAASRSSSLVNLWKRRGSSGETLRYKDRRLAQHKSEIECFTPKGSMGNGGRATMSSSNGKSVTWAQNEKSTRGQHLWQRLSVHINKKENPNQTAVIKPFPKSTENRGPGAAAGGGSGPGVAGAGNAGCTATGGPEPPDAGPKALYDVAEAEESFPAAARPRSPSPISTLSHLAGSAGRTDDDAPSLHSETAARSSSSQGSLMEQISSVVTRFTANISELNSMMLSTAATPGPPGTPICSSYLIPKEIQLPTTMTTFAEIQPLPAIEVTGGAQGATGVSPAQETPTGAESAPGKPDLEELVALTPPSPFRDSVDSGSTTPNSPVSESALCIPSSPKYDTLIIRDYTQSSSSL
Chain of Metabotropic glutamate receptor 5 (Homo sapiens, UniProt P41594) (P41594 whole entry): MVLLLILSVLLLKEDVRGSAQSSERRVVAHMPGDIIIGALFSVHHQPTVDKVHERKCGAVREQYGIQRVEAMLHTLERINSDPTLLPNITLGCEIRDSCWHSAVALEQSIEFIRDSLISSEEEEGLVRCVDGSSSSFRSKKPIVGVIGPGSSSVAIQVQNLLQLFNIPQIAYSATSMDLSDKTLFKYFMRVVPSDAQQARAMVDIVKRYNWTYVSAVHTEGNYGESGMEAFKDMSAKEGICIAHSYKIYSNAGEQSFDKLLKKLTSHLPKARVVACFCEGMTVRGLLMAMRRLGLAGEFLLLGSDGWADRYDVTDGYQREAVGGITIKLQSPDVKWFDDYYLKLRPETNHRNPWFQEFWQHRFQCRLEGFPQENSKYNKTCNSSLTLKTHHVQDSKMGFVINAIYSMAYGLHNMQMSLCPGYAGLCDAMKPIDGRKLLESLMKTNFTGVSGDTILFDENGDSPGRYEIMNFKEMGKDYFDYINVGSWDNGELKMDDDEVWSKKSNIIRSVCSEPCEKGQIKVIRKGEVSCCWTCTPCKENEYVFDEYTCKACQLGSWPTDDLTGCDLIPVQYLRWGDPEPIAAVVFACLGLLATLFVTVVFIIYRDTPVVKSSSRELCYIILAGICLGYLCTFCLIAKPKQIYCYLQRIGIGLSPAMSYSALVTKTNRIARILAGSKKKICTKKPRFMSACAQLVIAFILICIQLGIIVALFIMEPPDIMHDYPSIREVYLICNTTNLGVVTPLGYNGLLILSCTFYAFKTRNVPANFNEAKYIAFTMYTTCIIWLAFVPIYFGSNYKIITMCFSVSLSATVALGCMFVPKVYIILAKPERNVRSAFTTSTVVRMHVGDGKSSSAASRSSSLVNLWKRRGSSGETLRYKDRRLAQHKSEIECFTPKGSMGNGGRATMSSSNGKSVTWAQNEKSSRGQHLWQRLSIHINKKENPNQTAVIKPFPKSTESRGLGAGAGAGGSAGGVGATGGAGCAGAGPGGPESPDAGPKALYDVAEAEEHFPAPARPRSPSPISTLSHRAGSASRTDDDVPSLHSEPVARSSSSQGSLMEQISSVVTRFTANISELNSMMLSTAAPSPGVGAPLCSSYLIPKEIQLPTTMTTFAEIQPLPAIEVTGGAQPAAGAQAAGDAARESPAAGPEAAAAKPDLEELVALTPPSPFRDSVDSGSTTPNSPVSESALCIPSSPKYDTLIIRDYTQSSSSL
Chain of Cytochrome P450 2D6 (P10635 whole entry): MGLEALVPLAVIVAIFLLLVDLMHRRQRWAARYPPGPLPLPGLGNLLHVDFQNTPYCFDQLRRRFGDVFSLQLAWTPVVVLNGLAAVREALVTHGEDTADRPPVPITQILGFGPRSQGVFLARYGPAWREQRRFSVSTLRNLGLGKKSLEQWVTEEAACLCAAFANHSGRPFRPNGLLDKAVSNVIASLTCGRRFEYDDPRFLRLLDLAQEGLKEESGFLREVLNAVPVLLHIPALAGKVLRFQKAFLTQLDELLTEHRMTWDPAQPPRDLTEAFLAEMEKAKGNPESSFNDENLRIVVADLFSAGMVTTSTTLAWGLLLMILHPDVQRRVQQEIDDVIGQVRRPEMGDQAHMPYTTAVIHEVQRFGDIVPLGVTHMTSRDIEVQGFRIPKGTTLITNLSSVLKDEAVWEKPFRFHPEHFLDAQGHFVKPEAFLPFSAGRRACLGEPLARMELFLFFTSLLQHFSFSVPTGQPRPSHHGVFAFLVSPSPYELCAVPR
Chain of Metabotropic glutamate receptor 4 (Rattus norvegicus) (P31423 whole entry): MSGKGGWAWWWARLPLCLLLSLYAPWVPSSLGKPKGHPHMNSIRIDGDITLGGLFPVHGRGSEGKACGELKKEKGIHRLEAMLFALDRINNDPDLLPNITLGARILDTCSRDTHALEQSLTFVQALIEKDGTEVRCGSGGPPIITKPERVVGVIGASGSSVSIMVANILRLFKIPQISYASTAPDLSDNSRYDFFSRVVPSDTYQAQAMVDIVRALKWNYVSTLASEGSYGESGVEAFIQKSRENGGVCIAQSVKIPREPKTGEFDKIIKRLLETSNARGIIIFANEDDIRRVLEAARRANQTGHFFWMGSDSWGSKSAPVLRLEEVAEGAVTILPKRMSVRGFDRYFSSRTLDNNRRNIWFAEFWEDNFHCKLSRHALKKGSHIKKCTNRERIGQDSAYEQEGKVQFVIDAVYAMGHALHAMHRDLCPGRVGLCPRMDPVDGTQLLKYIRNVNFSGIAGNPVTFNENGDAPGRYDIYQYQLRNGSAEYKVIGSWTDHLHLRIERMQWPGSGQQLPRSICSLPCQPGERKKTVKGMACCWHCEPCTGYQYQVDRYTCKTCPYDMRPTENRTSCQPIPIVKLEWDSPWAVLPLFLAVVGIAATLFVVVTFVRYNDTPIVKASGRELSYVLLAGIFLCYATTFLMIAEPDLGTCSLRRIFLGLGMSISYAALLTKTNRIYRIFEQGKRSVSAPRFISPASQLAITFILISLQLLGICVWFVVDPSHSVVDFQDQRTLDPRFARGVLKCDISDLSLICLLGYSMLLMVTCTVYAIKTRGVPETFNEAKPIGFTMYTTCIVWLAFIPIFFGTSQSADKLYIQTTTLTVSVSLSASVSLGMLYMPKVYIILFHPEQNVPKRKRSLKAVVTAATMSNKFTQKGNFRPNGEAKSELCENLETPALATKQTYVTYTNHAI

## CC1(NC(=O)c2ccc(C#Cc3ccccn3)cn2)COC1
[1]
  inhibition: 16.7%
[2]
  IC50: 731 nM

## CC1(NC(=O)c2ccc(C#Cc3cccc(F)c3)cn2)COC1
[3]
  Activity: inactive
[4]
  Activity: 101.2%
[5]
  Activity: 100.3%
Cytochrome P450 1A2
  IC50: 5300 nM
[6]
  Activity: inactive
[7]
  Activity: inactive
Brain
  Fu: 1.6%
Cytochrome P450 2C9
  IC50: > 30000 nM
[8]
  Activity: Active
Plasma [9]
  Fu: 3.6%
[10]
  Activity: inactive
[11]
  Activity: inactive
[12]
  Activity: Not Active
[13]
  Activity: 127.9%
[14]
  Activity: inactive
Cytochrome P450 2D6
  IC50: > 30000 nM
[15]
  Efficacy: 45.5%
Plasma [16]
  Fu: 3.5%
[17]
  Activity: inactive

## CC(C)(C)c1nnc2n1CC[C@H](c1nc(-c3ccc(F)cc3)no1)C2
[18]
  EC50: 52 nM
[19]
  fold change (FC): 2.8
[20]
  EC50: 42 nM

## O=C(NC1CCC1)c1ccc(C#Cc2cccc(F)c2)cn1
[21]
  fraction unbound: < 0.01
[22]
  fraction unbound: < 0.01
[23]
  fraction unbound: < 0.01
[24]
  fraction unbound: < 0.01
[20]
  EC50: 4 nM

## C[C@@H](NC(=O)c1ccc(C#Cc2cccc(F)c2)cn1)C(F)(F)F
[15]
  Efficacy: 52.1%
[25]
  fold change (FC): 1.5
[26]
  EC50: 20.8 nM

## O=C(NCC1CC1)c1ccc(C#Cc2cccc(F)c2)cn1
[15]
  Efficacy: 61.4%
[25]
  fold change (FC): 1.6
[26]
  EC50: 36.7 nM

## CC(C)NC(=O)c1ccc(C#Cc2ccncc2)cn1
[27]
  fold change (FC): 2
[18]
  EC50: 33 nM
[20]
  EC50: 24 nM

## CC(C)[C@@H](C)NC(=O)c1ccc(C#Cc2ccccn2)cn1
[15]
  Efficacy: 58.5%
[25]
  fold change (FC): 1.3
[26]
  EC50: 79 nM
